Results published in PMC3979583 (ACS medicinal chemistry letters, 2013).
Read-outs that look alike come from different tables or passages of the source.

Key:
Type in all cases: cell-based
human CB2 receptors = human CB2 receptors (Homo sapiens, UniProt P34972)
[1] = tested on: osteoclast (OCL) formation; assay: osteoclast; conditions: mouse bone marrow mononuclear cells, RANKL plus MCSF
How it was run: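 Test compound was given at concentrations including 0.1, 1 and 5 μM, alongside a vehicle control. The read-out was inhibition of osteoclastogenesis, expressed as percent suppression of osteoclast formation. Each experiment was run in triplicate, and data were reported as means ± standard deviation.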

cytotoxicity assay = conditions: 5 μM

Sequence of human CB2 receptors (P34972 whole entry): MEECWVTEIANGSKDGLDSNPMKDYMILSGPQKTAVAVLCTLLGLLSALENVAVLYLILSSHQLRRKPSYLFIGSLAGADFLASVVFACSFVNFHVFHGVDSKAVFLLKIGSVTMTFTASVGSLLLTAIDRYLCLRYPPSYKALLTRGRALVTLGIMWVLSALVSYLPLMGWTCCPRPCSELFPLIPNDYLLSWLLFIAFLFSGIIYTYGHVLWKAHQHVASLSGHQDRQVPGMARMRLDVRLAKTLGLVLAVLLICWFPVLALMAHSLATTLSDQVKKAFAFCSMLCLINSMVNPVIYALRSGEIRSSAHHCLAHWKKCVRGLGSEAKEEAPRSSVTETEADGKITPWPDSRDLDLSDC

functional behaviour at CB2 receptor (human CB2 receptors; based on LANCE signal change)	Compound	inhibition of osteoclastogenesis (in words) [1]	functional behaviour at CB2 receptor (human CB2 receptors)	cytotoxic effects (cytotoxicity assay)
behaved as CB2 receptor inverse agonists	CCN(CC)c1ccc(CN(c2ncc(C)s2)S(=O)(=O)c2ccc(OC)cc2)cc1 [Compound 45]	great inhibition of osteoclastogenesis	–	–
behaved as CB2 receptor inverse agonists	CCN(CC)c1ccc(CN(c2ccccc2)S(=O)(=O)c2ccc(OC)cc2)cc1 [Compound 39]	great inhibition of osteoclastogenesis	–	–
behaved as CB2 receptor inverse agonists	COc1ccc(S(=O)(=O)N(Cc2ccc(N3CCCCC3)cc2)c2ccccc2)cc1 [Compound 47]	–	–	–
–	CCN(CC)c1ccc(CN(c2ccccc2)S(=O)(=O)c2ccc(C)cc2)cc1 [Compound 34]	great inhibition of osteoclastogenesis	behaved as CB2 receptor inverse agonists	without showing any cytotoxic effects
